Legend:
Neprilysin = biological target: T1, Neprilysin (Rattus norvegicus, UniProt P07861); experiment: Binding affinity of compound against rat kidney neutral endopeptidase (NEP) was determined
T1 sequence (P07861 whole entry): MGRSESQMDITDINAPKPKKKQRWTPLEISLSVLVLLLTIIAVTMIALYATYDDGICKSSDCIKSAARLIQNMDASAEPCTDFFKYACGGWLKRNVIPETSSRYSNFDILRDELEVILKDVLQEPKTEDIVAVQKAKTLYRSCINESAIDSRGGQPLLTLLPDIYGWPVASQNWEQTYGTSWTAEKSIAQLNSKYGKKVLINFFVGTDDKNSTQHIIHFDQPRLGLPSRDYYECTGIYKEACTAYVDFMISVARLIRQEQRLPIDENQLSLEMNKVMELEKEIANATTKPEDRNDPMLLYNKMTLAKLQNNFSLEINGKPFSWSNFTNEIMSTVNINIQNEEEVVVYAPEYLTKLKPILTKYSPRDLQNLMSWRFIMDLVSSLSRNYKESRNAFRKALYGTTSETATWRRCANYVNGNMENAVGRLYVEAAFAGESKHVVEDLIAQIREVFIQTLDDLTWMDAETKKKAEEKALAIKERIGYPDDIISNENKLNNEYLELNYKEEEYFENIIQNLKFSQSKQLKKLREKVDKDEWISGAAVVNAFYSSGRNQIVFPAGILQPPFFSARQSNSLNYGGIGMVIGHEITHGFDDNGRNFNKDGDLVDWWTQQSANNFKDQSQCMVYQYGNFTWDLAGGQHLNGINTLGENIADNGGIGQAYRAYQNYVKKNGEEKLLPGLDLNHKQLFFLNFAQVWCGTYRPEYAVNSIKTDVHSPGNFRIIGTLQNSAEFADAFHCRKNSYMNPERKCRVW
Outline: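 Rat kidney NEP. Fluorogenic assay using dansyl-D-Ala-Gly-(p-nitro)Phe-Gly-OH as substrate. Inhibitor solutions assayed for thiol content with Ellman's reagent immediately prior to testing.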

[1] = biological target: T2, Angiotensin-converting enzyme (Oryctolagus cuniculus, UniProt P12822); experiment: Binding affinity of compound against rabbit lung angiotensin I-converting enzyme (ACE) was determined
T2 sequence (P12822 whole entry): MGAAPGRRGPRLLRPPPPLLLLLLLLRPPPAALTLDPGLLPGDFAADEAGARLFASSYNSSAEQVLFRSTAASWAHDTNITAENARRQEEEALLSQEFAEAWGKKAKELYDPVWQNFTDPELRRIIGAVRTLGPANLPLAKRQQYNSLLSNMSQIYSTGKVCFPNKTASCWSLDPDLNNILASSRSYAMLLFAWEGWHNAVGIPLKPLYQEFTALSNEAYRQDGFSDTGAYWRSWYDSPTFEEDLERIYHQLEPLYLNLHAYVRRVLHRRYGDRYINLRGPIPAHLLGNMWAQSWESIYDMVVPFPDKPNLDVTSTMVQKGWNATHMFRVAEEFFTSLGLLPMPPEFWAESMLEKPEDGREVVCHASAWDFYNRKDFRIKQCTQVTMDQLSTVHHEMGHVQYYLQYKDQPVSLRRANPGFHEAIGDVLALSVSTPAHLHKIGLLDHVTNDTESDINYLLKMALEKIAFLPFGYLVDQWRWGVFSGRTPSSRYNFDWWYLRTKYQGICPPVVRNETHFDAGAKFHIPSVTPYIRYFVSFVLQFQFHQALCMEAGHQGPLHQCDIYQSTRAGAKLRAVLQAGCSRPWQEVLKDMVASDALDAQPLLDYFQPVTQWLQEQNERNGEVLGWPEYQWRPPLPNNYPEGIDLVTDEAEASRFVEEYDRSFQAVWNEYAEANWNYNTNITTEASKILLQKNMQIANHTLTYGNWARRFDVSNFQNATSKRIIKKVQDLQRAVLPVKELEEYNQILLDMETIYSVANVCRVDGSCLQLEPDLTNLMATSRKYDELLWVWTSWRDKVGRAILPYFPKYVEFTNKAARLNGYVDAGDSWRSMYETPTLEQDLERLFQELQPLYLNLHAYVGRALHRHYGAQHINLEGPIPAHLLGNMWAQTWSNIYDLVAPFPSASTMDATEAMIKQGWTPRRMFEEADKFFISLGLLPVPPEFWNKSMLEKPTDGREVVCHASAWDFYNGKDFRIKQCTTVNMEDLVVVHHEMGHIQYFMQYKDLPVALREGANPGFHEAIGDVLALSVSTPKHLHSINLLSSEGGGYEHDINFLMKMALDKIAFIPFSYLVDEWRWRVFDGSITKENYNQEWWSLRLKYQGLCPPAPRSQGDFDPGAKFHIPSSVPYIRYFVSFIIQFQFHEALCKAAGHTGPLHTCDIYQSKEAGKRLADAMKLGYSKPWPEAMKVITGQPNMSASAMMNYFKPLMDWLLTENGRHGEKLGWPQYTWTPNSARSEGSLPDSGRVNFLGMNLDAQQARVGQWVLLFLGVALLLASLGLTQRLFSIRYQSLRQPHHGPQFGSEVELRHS
Outline: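 Rabbit lung ACE. Spectrophotometric assay with recrystallized (furylacryloyl)phenylalanyl-glycylglycine as substrate; colored contaminants removed beforehand. Thiol content of inhibitor solutions checked with Ellman's reagent just before testing.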

Structure (SMILES)	Ki (Neprilysin) [nM]	Ki [1] [nM]
O=C(O)[C@H]1CCCC2c3ccccc3C[C@@H](CS)C(=O)N21 (stereo in doubt; 3)	> 300	2
O=C(O)[C@H]1CCCC2c3ccccc3C[C@@H](CS)C(=O)N21 (stereo in doubt; 4)	45	> 7
O=C(NC1Cc2ccccc2C2CCC[C@H](C(=O)O)N2C1=O)C(S)Cc1ccccc1 (stereo in doubt)	0.08	0.11
O=C(CS)N[C@@H]1Cc2ccccc2C2CCC[C@H](C(=O)O)N2C1=O (some centres not stated)	5	2
O=C(O)[C@H](CCc1ccccc1)N[C@@H]1Cc2ccccc2C2CCC[C@H](C(=O)O)N2C1=O (some centres not stated)	> 10000	0.004
O=C(NC1Cc2ccccc2C2CCC[C@H](C(=O)O)N2C1=O)C(S)Cc1ccccc1 (stereo in doubt; 11b)	0.07	4.5

Reference: ChEMBL document CHEMBL1126771, “Application of a conformationally restricted Phe-Leu dipeptide mimetic to the design of a combined inhibitor of angiotensin I-converting enzyme and neutral endopeptidase 24.11” (J Med Chem, 1993)
